Experimental findings from ChEMBL document CHEMBL4513216, “Probing the Open Global Health Chemical Diversity Library for Multistage-Active Starting Points for Next-Generation Antimalarials” (ACS Infect Dis, 2020) are described below.

A short description of this series: Toxicity liver stage against HepG2, at 10uM. Format: cell-based. Also on record: test concentration 10 uM, cell line HepG2-A16-CD81EGFP. As to conditions: human, HepG2-A16-CD81EGFP cells; read-out: INHIBITION
The method, boiled down:
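Uninfected HepG2-A16-CD81EGFP cells, 3 × 10^3 per well, 1536-well, plated on prespotted compound at 10 μM final, parasite-free screening media added to match infected plates; puromycin 10 μM positive, DMSO 0.5% negative; run in parallel with 48 h PbLuc assay at 37 °C, 5% CO2; viability by CellTiter-Glo luminescence, normalized to controls.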
Turning to `COCCOc1ccnc(-c2noc([C@@H]3CCCN3CC(C)(C)C)n2)c1`, the cytotoxicity at 10 µM is -12.7%. The value for `Cc1ccc(S(=O)(=O)NC[C@H]2OC[C@@H](NCc3ccncc3)[C@@H]2O)cc1` was 2.6%. For the molecule `CCc1cnc2c(c1Nc1ccc(C)c(F)c1)c(=O)n(C)c(=O)n2C`, the cytotoxicity at 10 µM was -2.5%. Next, `Cc1nc(Nc2ccccn2)cc(N2CCN(S(C)(=O)=O)CC2)n1`: 3.96%; `Cc1ccc(N2CCO[C@H]3CN(C(=O)c4cccc(C)n4)C[C@H]32)nn1`: 4.94%; `c1ccc(COC[C@]23COC[C@H]2CN(c2ncccn2)C3)nc1`: 2.14%. Consider `O=c1cc(Cn2ccnc2)nc2n1CCCN(Cc1cccs1)C2`, for which the cytotoxicity at 10 µM came to 0.312%. As for `Cc1ncsc1CN1CC[C@H]2OCC[C@@]2(C(=O)NCC2CC2)C1`, the cytotoxicity at 10 µM stood at 2.4%.

For `COc1c(C(=O)NCC(C)C)nnn1Cc1ccccc1`, the cytotoxicity at 10 µM worked out at 12%. Next, `CNc1cc(C)nc(C2COCCN2Cc2csc(C)n2)n1` (stereo unspecified): 1.45%. As to `O=C(c1cc(C2CC2)on1)N1C[C@H]2CC[C@](O)(c3ccccc3F)[C@H]2C1`, the cytotoxicity at 10 µM is 5.37%. Turning to `Cc1noc(C)c1-c1ccc(C2CCCN2C(=O)Cn2ccnc2)nc1` (stereo unspecified), the cytotoxicity at 10 µM was -10.2%.

As for `CCc1nnc(Nc2cccc(C3CCN(S(=O)(=O)N(C)C)CC3)n2)s1`, the cytotoxicity at 10 µM was -16.2%. For the molecule `Cc1cc(C(=O)N2CCc3nc4sc(C)cc4c(=O)n3CC2)on1`, the cytotoxicity at 10 µM is -16.2%. Next, `COCCN1CCC(Cc2cnc(-c3ccccc3C(=O)O)cn2)CC1`: -11.9%.

On to `Cc1cc(-c2cnc(N3CCOCC3)nc2-c2ccc(C)s2)on1`, for which the cytotoxicity at 10 µM is -5.72%. As for `O=C(C1CCCC1)N1CC2(CCN(C3COC3)C2)OCc2ccccc21` (stereo unspecified), the cytotoxicity at 10 µM came to 4.92%. The value for `O=C(C1CCCC1)N1CC2(CCN(C3COC3)CC2)Cc2ccccc21` was 7.91%.

Take `O=C(Cc1ccc2c(c1)CCCC2)Nc1cccnc1N1CCSCC1`: the cytotoxicity at 10 µM worked out at 11.4%. As for `Cc1ccc(F)c(S(=O)(=O)NCc2[nH]ncc2Br)c1`, the cytotoxicity at 10 µM was determined as 0.67%. As to `O=C(COCC1CCCO1)N(Cc1cccnc1)c1ccc(F)cc1` (stereo unspecified), the cytotoxicity at 10 µM was -2.04%. Next, `COc1ccc(C(C)CCNC2CCN(c3ccccn3)CC2)cc1` (stereo unspecified): 5.29%. In the case of `CCN(Cc1ncc(C(C)(C)C)o1)Cc1ccccc1C`, the cytotoxicity at 10 µM is -9.11%. For the molecule `Cc1nc(C(=O)N(CC(=O)N(C)C)CC(F)(F)F)c2ccccn12`, the cytotoxicity at 10 µM is -16.4%. Next, `CC(C)c1noc(C(C)N2CCN(Cc3nc4ccccc4[nH]3)CC2)n1` (stereo unspecified): -2.16%. `O=C(CC1CCN(c2ncnc3ccccc23)CC1)N1CCCC1`: the cytotoxicity at 10 µM stood at 35.1%. Next, `Cc1ccc(CN(Cc2cc(C)no2)C2CC2)cc1`: -5.17%; `O=C(CNc1cc(-n2cnnn2)ccc1F)NCc1ccccc1`: -6.2%; `O=C(NCC(O)COc1ccccc1)Nc1nncs1` (stereo unspecified): 0.555%. The value for `CS(=O)(=O)c1ccc(NC(=O)CSc2ccc3c(c2)CCC3)cn1` was 11.8%; that for `Cc1ccc(CNC(=O)NC2CCCc3c2cnn3CCO)cn1` (stereo unspecified) was -11.8%; that for `Cc1cc(NC(=O)c2ccccc2Br)n(C)n1` was -6.61%. Next, `COc1cc(C(=O)N(Cc2ccco2)C2CC2)cc(OC)c1OC`: 4.53%; `CC(CN1CCOCC1)NC(=O)NCCc1ccc(Cl)s1` (stereo unspecified): -8.36%; `CCc1cc(C)nc(N2CCN(C(C)c3nc(C)no3)CC2)n1` (stereo unspecified): -2.64%. `CNC(=O)CCCNCc1c(C)nn(CC(C)C)c1N(C)C`: the cytotoxicity at 10 µM is -2.51%. As to `CCc1[nH]n(C)c(=N)c1-c1ccc2c(c1)OCO2`, the cytotoxicity at 10 µM was -45.1%. As for `Cc1ccc2cc(C(=O)N3CCS(=O)(=O)CC3)[nH]c2c1`, the cytotoxicity at 10 µM was -56.3%. The value for `Cc1nc(CN(CCS(C)(=O)=O)C(C)C)cs1` was -44.2%; that for `CCOCCN1CCc2cncnc2C1` was -20.7%. On to `CC(O)CC(C)(C)CNS(=O)(=O)c1cccc(Cl)c1C#N` (stereo unspecified), for which the cytotoxicity at 10 µM is -6.03%. The value for `CC(Cn1cccn1)NCc1cnc(N2CCCC2)nc1` (stereo unspecified) was -13%; that for `COc1ccccc1C1(CNc2snc(Cl)c2C#N)CCOCC1` was 10.2%; that for `CC(C)Cc1noc(CN2CCC(NC(=O)c3cccs3)CC2)n1` was -17.9%. Next, `CCC(=O)N1CCC2(C=C(C(=O)N(C)C)c3ccccc32)CC1`: -87.3%. Next, `Cc1cccc(CN2C[C@@H]3CN(C(=O)C4CCOC4)C[C@@H]3C2=O)c1` (stereo partly specified): -114%; `O=C(c1ccoc1)N1CCC2(CCCN(c3ncc(F)cn3)C2)C1` (stereo unspecified): -98.3%. With `Cn1nc(C(=O)N2CCOCC2)c2c1CN(CC1CCC1)C2`, the cytotoxicity at 10 µM is -103%. On to `Cn1nc(COc2cccnc2)c2c1CCN(c1ncccn1)C2`, for which the cytotoxicity at 10 µM was -105%. Next, `COCCC(=O)N1CCC2(COCc3cnc(N(C)C)nc32)C1` (stereo unspecified): -64.8%; `c1coc(CN2CCO[C@@]3(CCC[C@@H]3COCc3nccs3)C2)c1`: -73.5%. Next, `Cn1cc(CN2CCC3(CCCN3S(C)(=O)=O)CC2)cn1`: 1.59%; `Cc1ccsc1C(=O)N1Cc2ccccc2C2(CCN(C)CC2)C1`: 2.6%; `Cn1ncc2c(NC3CN4CCC3CC4)nc(-c3ccncc3)nc21` (stereo unspecified): 41.1%. With `CCCc1cc(CNc2cc(CCC)nc3ccnn23)on1`, the cytotoxicity at 10 µM is -6.75%. On to `CCC(CO)N(Cc1cccc(-n2cccn2)c1)Cc1cccs1` (stereo unspecified), for which the cytotoxicity at 10 µM was determined as 7.63%. As to `CCC1(CO)CCCN(C(=O)c2ccc(N3CCN(C)CC3)cc2)C1` (stereo unspecified), the cytotoxicity at 10 µM was -4.71%.

In the case of `Cc1nc(CN2CCC3(CCCO3)CC2)c2ccccn12`, the cytotoxicity at 10 µM came to 2.07%. Turning to `Cc1cc(N2CCC(CO)(CC3CCCCO3)CC2)nc2ccccc12` (stereo unspecified), the cytotoxicity at 10 µM stood at 5.51%. The value for `Cc1nc[nH]c1-c1nccn1-c1cccc(CN2CCCC2)c1` was 4.36%; that for `OCc1ccc(-c2c(-c3ccccc3)ncn2CCN2CCOCC2)o1` was -18.9%.

On to `CCCN1CCC(CC(=O)N[C@H](C(=O)O)c2cccc(F)c2F)CC1`, for which the cytotoxicity at 10 µM was found to be 3.78%. The value for `CCc1cc(NCc2cc3n(n2)CCCN(S(C)(=O)=O)C3)nc(C)n1` was -1.52%.

As for `CN1CCC(N(CCc2ccccc2)C(=O)c2ccc(C#N)cc2)CC1`, the cytotoxicity at 10 µM is -2.37%.

Regarding `CN1CCCN(C(=O)c2cc(CN(C)CCc3ccccc3)on2)CC1`, the cytotoxicity at 10 µM was -15.3%. With `O=C(Nc1ccc(-n2cccn2)cc1)N1CCOCC(O)C1` (stereo unspecified), the cytotoxicity at 10 µM was -46.8%.

As to `Cc1cc(CN[C@@H](Cc2ccccc2)C(N)=O)c(C)s1`, the cytotoxicity at 10 µM is -0.527%. Next, `COc1ccc(OCc2nc(C(=O)N3CCCNC(=O)C3)co2)cc1`: -45.1%; `O=C(O)Cc1cccc(-n2ccnc2-c2ccc(Cl)s2)c1`: 0.185%; `CC(C)CN1CC2(CCN(C(=O)C3CNC(=O)N3)CC2)CC1=O` (stereo unspecified): 2.18%.

For `Cc1ccc(NC2(C(=O)NCCCN)CCCC2)cc1`, the cytotoxicity at 10 µM turned out to be 1.58%. Turning to `CC(C)c1nnsc1CNC(=O)C1CCCN(C(=O)N(C)C)C1` (stereo unspecified), the cytotoxicity at 10 µM is -7.73%.

For `CCN1CCCC1CN(Cc1ccoc1)CC1CCN(CCOC)CC1` (stereo unspecified), the cytotoxicity at 10 µM was -2.64%.

Turning to `Cc1nn(C)c2nc(N(CCN(C)C)C3CCCC3)sc12`, the cytotoxicity at 10 µM was -1.93%. For the molecule `CN1CC2(CCN(Cc3ncc[nH]3)CC2)CC1=O`, the cytotoxicity at 10 µM was -1.52%. Turning to `Cc1csc2c(N3CCC(NCCc4ccnn4C)CC3)ncnc12`, the cytotoxicity at 10 µM came out at 0.429%. The value for `O=C1CCCCN1CCC(=O)N1CCCCC1c1ccc(F)cc1` (stereo unspecified) was -41.7%; that for `CCc1nnc(CN(C)c2nc(C(C)C)nc3c2cnn3C)o1` was -9.52%. For `COC[C@@]12CC[C@@H](N3CCOCC3)C[C@H]1CCN(c1ncccn1)C2`, the cytotoxicity at 10 µM is -11.9%. The value for `CC(C)c1cc(CN2CCC(CC(=O)O)CC2)no1` was -2.53%; that for `O=C(COc1cccc(F)c1)N1C[C@@H](O)[C@H](N2CCCC2)C1` was -4.22%; that for `CCc1cc(C(=O)N2CCCC2c2nc(C)c(F)c(O)n2)on1` (stereo unspecified) was 0.626%. Next, `Cc1[nH]ncc1C(=O)N1CCCN(Cc2nccn2C(C)C)CC1`: -6.33%; `Cn1ccnc1CN1CCN(c2ccc(C#N)cc2F)CC1`: -2.06%; `Cc1cc(C)n(-c2ccc(CNCc3ccc(OC(C)C)cc3)cn2)n1`: -6.95%. `Cn1nc(COc2cccnc2)c2c1CCN(c1cnccn1)C2`: the cytotoxicity at 10 µM was 1.34%. For `Cc1noc([C@@H]2CCO[C@@H]3CCN(Cc4ccc(C)s4)C[C@@H]32)n1`, the cytotoxicity at 10 µM was -77.6%. The value for `CNC(=O)CN1CCOCC2(CCCN(Cc3ccc(F)cc3)C2)C1` (stereo unspecified) was 6.88%; that for `c1cnn(CCCO[C@@H]2CC[C@H]3[C@H]2OCCN3CC2CC2)c1` was 5.93%. `COc1ncc(C2(O)CCN(Cc3c(F)cccc3F)CC2)c(OC)n1`: the cytotoxicity at 10 µM is 5.29%. Regarding `Cc1ncnc2c1CCN(CC(=O)N(C)C)CC2`, the cytotoxicity at 10 µM is -101%. Next, `O=C(c1cnccn1)N1CCC2(CC1)CCN(Cc1ccccn1)C2=O`: 0.108%; `CS(=O)(=O)N1Cc2cnn(CC3CC3)c2C(COCC2CC2)C1` (stereo unspecified): 9.43%; `Cn1ccnc1CN1CCC2(CC(=O)N(c3ccsc3)C2)C1` (stereo unspecified): -82.7%. The value for `CN(C)CC(=O)N1C[C@H]2CCC[C@@]2(COc2ccccn2)C1` was 3.88%; that for `CCN1CCO[C@]2(CCC[C@H]2COCc2csc(C)n2)C1` was 0.153%.
